Laboratory results published in ChEMBL document CHEMBL1158400, “Synthesis of 2-styrylchromones as a novel class of antiproliferative agents targeting carcinoma cells” (Eur J Med Chem, 2009).
Calls of active or inactive are those of the source. No cut-off for these calls is given here.

How the values were obtained:
HeLa [1] = assay: Antiproliferative activity against human HeLa cells after 12 hrs by MTT assay; assay type: functional, cell-based
In short: (§1)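 MTT assay. Cells grown as monolayers in DMEM with 10% FBS, 2 mM glutamine and penicillin/streptomycin at 37 °C, 5% CO2. Seeded at 1×10^4 cells/well and held 12 h before serial compound dilutions were added. Final DMSO was under 1% (v/v). MTT (2 mg/ml) was present for the last 1.5 h; the formazan was dissolved in DMSO and read at 570 nm. IC50 interpolated from dose-response curves; mean ± sem of four to six experiments.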

[2] = Antiproliferative activity against human BT-483 cells after 12 hrs by MTT assay; assay type: functional, cell-based; details: BT-483, 12 h; in short: as §1
A549 = assay: Antiproliferative activity against human A549 cells after 12 hrs by MTT assay; assay type: functional, cell-based; details: A549, 12 h; in short: as §1
PC-3 = assay: Antiproliferative activity against human PC3 cells after 12 hrs by MTT assay; assay type: functional, cell-based; details: PC-3, 12 h; in short: as §1
[3] = Antiproliferative activity against human SKHep cells after 12 hrs by MTT assay; assay type: functional, cell-based; in short: as §1
HeLa [4] = assay: Antiproliferative activity against human HeLa cells assessed as morphological changes at 20 uM after 24 hrs using DAPI staining by fluorescence microscopy; assay type: functional, cell-based
In short: (§2)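 HeLa cells were exposed 24 h to 5, 10 or 20 μM compound, with untreated and DMSO controls. Morphology (cell rounding, detachment from substratum) was examined.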

HeLa [5] = assay: Cell cycle arrest in human HeLa cells assessed as accumulation at sub-G1 phase after 24 hrs using propidium iodide staining by FACS analysis; assay type: functional, cell-based
In short: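 HeLa cells were treated 24 h with compound at 5 or 20 μM, with a 0.5% DMSO control and untreated blank. Cells were harvested, rinsed in PBS and fixed in 80% ethanol at −20 °C. They were stained with propidium iodide and analysed by flow cytometry. The sub-diploid (apoptotic) population is expressed as a percentage of all cells.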

HeLa [6] = assay: Antiproliferative activity against human HeLa cells assessed as DNA fragmentation at 10 uM after 24 hrs using […] DAPI staining by fluorescence microscopy; assay type: functional, cell-based
In short: (§3)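 HeLa cells grown on cover glasses were treated 24 h with 5 or 10 μM compound, with untreated and 0.5% DMSO controls. They were fixed in 4% paraformaldehyde, glycine-washed and permeabilized with 2% FBS/0.4% Triton X-100. Nuclei were stained with DAPI (0.1 μg/ml) for 5 min in the dark, and DNA fragmentation was examined by fluorescence microscopy.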

HeLa [7] = assay: Antiproliferative activity against human HeLa cells at 10 uM after 30 hrs by MTT assay; assay type: functional
In short: (§4)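 HeLa cells at 10^4 cells/well were given the compound at 1.0, 3.0 or 10 μM, alongside an untreated control and a 0.1% DMSO control. Proliferation was followed by MTT at several time points over a 30 h period.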

HeLa [8] = assay: Antiproliferative activity against human HeLa cells assessed as morphological changes at 10 uM after 24 hrs using DAPI staining by fluorescence microscopy; assay type: functional, cell-based; in short: as §2
HeLa [9] = assay: Antiproliferative activity against human HeLa cells assessed as DNA fragmentation at 5 uM after 24 hrs using […] DAPI staining by fluorescence microscopy; assay type: functional, cell-based; in short: as §3
HeLa [10] = assay: Antiproliferative activity against human HeLa cells at 3 uM after 30 hrs by MTT assay; assay type: functional; in short: as §4
HeLa [11] = assay: Antiproliferative activity against human HeLa cells assessed as morphological changes at 5 uM after 24 hrs using DAPI staining by fluorescence microscopy; assay type: functional, cell-based; in short: as §2
HeLa [12] = assay: Cell cycle arrest in human HeLa cells assessed as accumulation at G1 phase at 20 uM after 24 hrs using propidium iodide staining by FACS analysis; assay type: functional, cell-based

IC50 (HeLa [1]) [µM]	IC50 (A549) [µM]	IC50 (PC-3) [µM]	Structure (SMILES)	IC50 ([2]; read-out: IC50) [µM]	IC50 ([2]; read-out: pIC50 (converted)) [µM]	IC50 [3] [µM]	Activity (HeLa [4])	Activity (HeLa [5])	Activity (HeLa [6])	Activity (HeLa [7]) [%]	Activity (HeLa [8])	Activity (HeLa [9])	Activity (HeLa [10]) [%]	Activity (HeLa [11])	Activity (HeLa [12])
17.8	> 40	> 40	COc1ccc(/C=C/c2cc(=O)c3c(OC)cc(OC)cc3o2)cc1	29.6	29.5	> 40	–	–	–	–	–	–	–	–	–
9.1	> 40	> 40	COc1cccc2oc(/C=C/c3ccc(OC(F)(F)F)cc3)cc(=O)c12	18.2	18.2	21	–	–	–	–	–	–	–	–	–
18.8	> 40	> 40	COc1cc(OC)c2c(=O)cc(/C=C/c3ccncc3)oc2c1	25.2	25.1	> 40	–	–	–	–	–	–	–	–	–
14.2	> 40	> 40	COc1cc(OC)c2c(=O)cc(/C=C/c3ccc(Cl)cc3)oc2c1	26.1	26.3	26.9	–	–	–	–	–	–	–	–	–
16.7	15.6	> 40	COc1cc(/C=C/c2cc(=O)c3c(OC)cc(OC)cc3o2)cc(OC)c1	16.6	16.6	23.7	–	–	–	–	–	–	–	–	–
4.9	> 40	> 40	COc1ccc2c(=O)cc(/C=C/c3ccc(OC(F)(F)F)cc3)oc2c1OC	30.9	30.9	12.4	Active	Dose-dependent effect	Active	60	Active	inactive	15	Active	–
10.1	21.5	> 40	COc1cc(OC)c2c(=O)cc(/C=C/c3ccccc3)oc2c1	> 40	–	26	–	–	–	–	–	–	–	–	Active
> 40	24.2	> 40	COc1cc(OC)c2c(=O)cc(/C=C/c3ccc(OC(F)(F)F)cc3)oc2c1	26.6	26.3	12.5	–	–	–	–	–	–	–	–	–
9.9	> 40	> 40	COc1ccc2c(=O)cc(/C=C/c3ccc(OC(F)(F)F)cc3)oc2c1	20.1	20	> 40	–	–	–	–	–	–	–	–	–
9	> 40	> 40	COc1ccc2oc(/C=C/c3ccc(OC(F)(F)F)cc3)cc(=O)c2c1	> 40	–	> 40	–	–	–	–	–	–	–	–	–
> 40	> 40	> 40	COc1cc(OC)c2c(=O)cc(/C=C/c3ccc(Br)cc3)oc2c1	> 40	60.3	> 40	–	–	–	–	–	–	–	–	–
9.6	19.7	> 40	COc1cc(OC)c2c(=O)cc(/C=C/c3ccc([N+](=O)[O-])cc3)oc2c1	25.5	25.5	22	–	–	–	–	–	–	–	–	–
16.4	> 40	> 40	COc1cc(OC)c2c(=O)cc(/C=C/c3ccc4c(c3)OCO4)oc2c1	29.3	29.5	23.7	–	–	–	–	–	–	–	–	–
14.2	18.6	> 40	COc1cc(OC)c2c(=O)cc(/C=C/c3ccc(F)cc3)oc2c1	19.9	20	29.2	–	–	–	–	–	–	–	–	–
10.9	20.9	> 40	COc1cc(OC)c2c(=O)cc(/C=C/c3ccc(OCC4CC4)cc3)oc2c1	16.6	16.6	22.1	–	–	–	–	–	–	–	–	–
19	> 40	> 40	COc1cc(OC)c2c(=O)cc(/C=C/c3ccc(C(F)(F)F)cc3)oc2c1	> 40	60.3	20.6	–	–	–	–	–	–	–	–	Active
